Source: ChEMBL document CHEMBL1135934, “Structure-activity relationships of methoctramine-related polyamines as muscular nicotinic receptor noncompetitive antagonists. 2. Role of polymethylene chain lengths separating amine functions and of substituents on the terminal nitrogen atoms” (J Med Chem, 2002)

How the values were obtained:
[1] = biological target: Muscarinic acetylcholine receptor M3 (Cavia porcellus) (UniProt Q8VH26); test: Antagonist affinity at muscarinic acetylcholine receptor (mAChR) of guinea pig longitudinal ileum (M3); type: functional, tissue-based
How it was run: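 Guinea pig ileum (either sex, 200-400 g) in a 15 mL organ bath of physiological salt solution, gassed 5% CO2/95% O2, pH 7.4. Arecaidine propargyl ester curves (0.01-0.5 µM) were run at 30 min intervals, with the first discarded and the second taken as control. A repeat curve followed 60 min antagonist. pK came from graphical EC50 dose ratios by the Furchgott equation.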

[2] = Antagonism of carbachol action on nAChR of isolated frog rectus abdominus.; type: functional, tissue-based, Rectus abdominis muscle
[3] = test system: Muscarinic acetylcholine receptor M2 (Cavia porcellus); test: Antagonist affinity at muscarinic acetylcholine receptor (mAChR) of guinea pig left atrium (M2); conditions: Cardiac atrium
[4] = biological target: Acetylcholine receptor (Torpedo californica) (UniProt P02710+P02712+P02718+P02714); conditions: Tetronarce californica; Electric organ

Muscarinic acetylcholine receptor M3 (Cavia porcellus), sequence (Q8VH26 1-587): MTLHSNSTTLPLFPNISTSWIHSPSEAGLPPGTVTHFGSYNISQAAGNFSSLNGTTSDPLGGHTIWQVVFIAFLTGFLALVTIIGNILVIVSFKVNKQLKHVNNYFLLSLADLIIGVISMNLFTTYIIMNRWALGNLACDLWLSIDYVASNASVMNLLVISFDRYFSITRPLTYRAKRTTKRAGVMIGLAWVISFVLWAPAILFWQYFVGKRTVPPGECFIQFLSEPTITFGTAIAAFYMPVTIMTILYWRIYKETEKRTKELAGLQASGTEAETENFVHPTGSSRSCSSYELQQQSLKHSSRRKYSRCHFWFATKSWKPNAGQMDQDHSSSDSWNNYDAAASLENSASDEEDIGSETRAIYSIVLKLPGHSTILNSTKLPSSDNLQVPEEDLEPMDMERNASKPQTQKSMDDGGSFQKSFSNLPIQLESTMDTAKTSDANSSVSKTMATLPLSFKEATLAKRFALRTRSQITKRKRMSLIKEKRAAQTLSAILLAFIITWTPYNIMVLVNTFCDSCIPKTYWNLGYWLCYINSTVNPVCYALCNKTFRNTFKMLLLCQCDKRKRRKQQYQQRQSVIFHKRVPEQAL

SMILES	pKB [1]	Log IC50 [2]	pKB [3]	pKapp [4]
COc1ccccc1CCNCCCCCCNCCCCCCCCNCCCCCCNCCc1ccccc1OC	5.32	-5.36	6.64	–
CCCC(=O)N[C@H](Cc1ccc(O)cc1)C(=O)NCCCNCCCCCCNCCCCCCNCCCCCCNCc1ccccc1OC	5.08	-5.48	5.87	6.12
CCCC(=O)N[C@H](Cc1ccc(O)cc1)C(=O)NCCCNCCCCCCNCCCCCCCCCCCCNCCCCCCN	–	-6.3	–	5.28
[N-]=[N+]=Nc1ccc(C(=O)NCCCNCCCCCCNCCCCCCCCNCCCCCCN)c(O)c1	7.35	-6.39	7.01	5.46
CCCC(=O)NC(Cc1ccc(O)cc1)C(=O)NCCCNCCCCNCCCN (stereo unspecified)	< 5	-4.62	–	3.94
COc1ccccc1CNCCCNCCCCCCNCCCCCCCCCCCCNCCCCCCNCCCNCc1ccccc1OC	< 5	-6.66	6.5	7.04
COc1ccccc1CN(C)CCCCCCN(C)CCCCCCCCN(C)CCCCCCN(C)Cc1ccccc1OC	< 5	-5.88	6.79	–
CCCC(=O)N[C@H](Cc1ccc(O)cc1)C(=O)NCCCNCCCCCCNCCCCCCCCCCCCNCCCCCCNCc1ccccc1OC	–	-6.27	–	5.89
[N-]=[N+]=Nc1ccc(C(=O)NCCCNCCCCCCNCCCCCCCCNCCCCCCNCCCNC(=O)c2ccc(N=[N+]=[N-])cc2O)c(O)c1	–	-5.8	–	5.86
[N-]=[N+]=Nc1ccc(C(=O)NCCCNCCCCCCNCCCCCCCCCCCCNCCCCCCNCCCNC(=O)c2ccc(N=[N+]=[N-])cc2O)c(O)c1	–	-6.17	–	5.72
COc1ccc2cc(C(=O)NCCCNCCCCCCNCCCCCCCCNCCCCCCNCc3cc(I)ccc3OC)c(=O)oc2c1	5.68	-7.11	–	6.8
c1ccc(C(CNCCCCCCNCCCCCCCCNCCCCCCNCC(c2ccccc2)c2ccccc2)c2ccccc2)cc1	5.4	-6.31	5.98	–
CCCC(=O)N[C@H](Cc1ccc(O)cc1)C(=O)NCCCNCCCCCCNCCCCCCNCCCCCCN	5.16	-5.62	< 5	4.63
COc1ccccc1CNCCCCCCOCCCCCCCCOCCCCCCNCc1ccccc1OC	< 5	-5.14	< 5	–
COc1ccc2cc(C(=O)NCCCNCCCCCCNCCCCCCCCNCCCCCCNCc3ccccc3OC)c(=O)oc2c1	6.19	-6.21	–	6.41

Further lines, results first:

pKB [1]	Log IC50 [2]	pKB [3]	pKapp [4]	SMILES
< 5	-6.3	< 5	6.35	COc1ccccc1CNCCCCCCNCc1ccc(-c2ccc(-c3ccc(CNCCCCCCNCc4ccccc4OC)cc3)cc2)cc1
< 5	-6.43	< 5	6.19	COc1ccccc1CNCc1ccc(CNCCCCCCCCCCCCNCc2ccc(CNCc3ccccc3OC)cc2)cc1
< 6	-6.44	< 6	6.66	COc1ccccc1CNCCCNCCCCCCNCCCCCCCCNCCCCCCNCCCNCc1ccccc1OC
6.14	-5.93	–	6.21	COc1ccccc1CNCCCCCCNCCCCCCCCNCCCCCCNCc1ccccc1OC [METHOCTRAMINE]
< 5	-6.42	6.15	6.4	COc1ccccc1CNCCCNCCCCCCNCCCCCCNCCCCCCNCCCNCc1ccccc1OC
5.3	-6.68	6.98	–	COc1ccccc1CNCCCCCCNCCCCCCNCCCCCCNCCCCCCNCc1ccccc1OC
5.98	-7.02	7.35	5.66	COc1ccccc1CNCCCCCCNCCCCCCCCCCCCNCCCCCCNCc1ccccc1OC
